In brackets after ≈: the same amount, converted by molar mass.
Experiments:
A549 [1] = assay: Cytotoxic activity against A549 cell line (non-small cell lung carcinoma); type: functional, cell-based, Homo sapiens
XF498 = assay: Cytotoxic activity against XF498 cell line (human CNS solid tumor); type: functional, cell-based
SK-OV-3 = assay: Cytotoxic activity against SKOV-3 cell line (human solid ovarian tumor cell line); type: functional, cell-based
SK-MEL-2 = assay: Cytotoxic activity against SKMEL-2 cell line; type: functional, cell-based, Homo sapiens
HCT-15 = assay: Cytotoxic activity against HCT15 cell line (human colon solid tumor cell line); type: functional, cell-based
HepG2 = assay: In vitro antiproliferative activity against HepG2 cell line (human liver tumor) at 1 uM concentration; type: functional
Method in brief: (§1)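 Each cell line was exposed to test compound at a single concentration of 1 µM, and activity was reported as percent inhibition.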

MKN-45 = assay: In vitro antiproliferative activity against MKN45 cell line (human stomach tumor) at 1 uM concentration; type: functional; method in brief: as §1
A549 [2] = assay: In vitro antiproliferative activity against A549 cell line (human lung tumor) at 1 uM concentration; type: functional; method in brief: as §1
MCF7 = assay: In vitro antiproliferative activity against MCF-7 cell line (human breast tumor) at 1 uM concentration; type: functional; method in brief: as §1
[3] = Homo sapiens, A549, read-out: IC50
[4] = Homo sapiens, XF498, read-out: IC50
[5] = Homo sapiens, SK-OV-3, read-out: IC50
[6] = Homo sapiens, SK-MEL-2, read-out: IC50
[7] = Homo sapiens, HCT-15, read-out: IC50

Row | Compound | IC50 (A549 [1]; [3]) [µg/mL] | IC50 (XF498; [4]) [µg/mL] | IC50 (SK-OV-3; [5]) [µg/mL] | IC50 (SK-MEL-2; [6]) [µg/mL] | IC50 (HCT-15; [7]) [µg/mL] | inhibition at 1 µM (HepG2) [%] | inhibition at 1 µM (MKN-45) [%] | inhibition at 1 µM (A549 [2]) [%] | inhibition at 1 µM (MCF7) [%] | further results
1 | Cc1nn(C)c(Oc2ccc(Cl)cc2)c1/C=N/OCc1ccc(C(=O)OC(C)(C)C)cc1 | 0.1 (≈ 0.219 µM) | 0.02 (≈ 0.0439 µM) | 0.28 (≈ 0.614 µM) | 18.8 (≈ 41.2 µM) | 0.01 (≈ 0.0219 µM) | – | – | – | – | –
2 | Cc1ccc(CO/N=C/c2c(C)nn(C)c2Oc2ccc(Cl)cc2)cc1 | – | – | – | – | – | 31.3 | 30.4 | 50 | 30.7 | –
3 | Cc1nn(C)c(Oc2ccccc2)c1/C=N/OCCN1CCOCC1 | – | – | – | – | – | -40.5 | -28 | -19.4 | 5.4 | –
4 | Cc1nn(C)c(Oc2ccccc2)c1/C=N/OCCN1CCN(Cc2ccc(C(F)(F)F)cc2)CC1 | – | – | – | – | – | 14.4 | 15.4 | 39.7 | 37.7 | –
5 | Cc1nn(-c2ccccn2)c(Oc2ccccc2)c1/C=N/OCc1ccc(C(=O)OC(C)(C)C)cc1 | – | – | – | – | – | -25.1 | -9.8 | -9.1 | -14.8 | –
6 | Cc1nn(C)c(Oc2ccccc2)c1/C=N/OCCN1CCCCC1 | – | – | – | – | – | -29 | -22.5 | -9.9 | 3.2 | –
7 | Cc1ccc(CO/N=C/c2c(C)nn(C)c2Oc2ccccc2)cc1 | – | – | – | – | – | 8.4 | 17.9 | 29.1 | 38.2 | –
8 | Cc1nn(-c2ccccc2)c(Oc2ccc(Cl)cc2)c1/C=N/OCc1ccc(C(=O)OC(C)(C)C)cc1 | – | – | – | – | – | -31.1 | -9.9 | -6.1 | -8.4 | –
9 | Cc1nn(C)c(-n2cccn2)c1/C=N/OCc1ccc(C(=O)OC(C)(C)C)cc1 | 2.49 (≈ 6.3 µM) | 5.51 (≈ 13.9 µM) | 9.63 (≈ 24.4 µM) | 28.8 (≈ 72.8 µM) | 3.63 (≈ 9.18 µM) | – | – | – | – | –
10 | CC(C)c1nn(-c2ccccc2)c(Oc2ccc(Cl)cc2)c1/C=N/OCc1ccc(C(=O)OC(C)(C)C)cc1 | – | – | – | – | – | -14.7 | -27 | -10 | -4.9 | –
11 | COC(=O)c1ccc(CO/N=C/c2c(C)nn(C)c2Oc2ccc(Cl)cc2)cc1 | – | – | – | – | – | 20.3 | 26.1 | 49.9 | 33.6 | –
12 | CCOC(=O)c1ccc(CO/N=C/c2c(C)nn(C)c2Oc2ccc(Cl)cc2)cc1 | – | – | – | – | – | 27.4 | 20.9 | 48.2 | 33.9 | –
13 | Cc1nn(C)c(Oc2ccccc2)c1/C=N/OCc1cccc(-c2ccccc2)c1C | – | – | – | – | – | -13.2 | -12.1 | 5 | 24.4 | –
14 | Cc1nn(C)c(N2CCOCC2)c1/C=N/OCc1ccc(C(=O)OC(C)(C)C)cc1 | 0.39 (≈ 0.941 µM) | 1.04 (≈ 2.51 µM) | 8.87 (≈ 21.4 µM) | 16.7 (≈ 40.3 µM) | 1.83 (≈ 4.41 µM) | – | – | – | – | –
15 | Cc1nn(C)c(Oc2ccccc2)c1/C=N/OCCN(C)C | – | – | – | – | – | -36.1 | -29 | -5.9 | 8.9 | –
16 | Cc1nn(C)c(Oc2ccc(Cl)cc2)c1/C=N/OCc1ccc([N+](=O)[O-])cc1 | – | – | – | – | – | 18.4 | 24.6 | 39.6 | 27.1 | –
17 | Cc1nn(C)c(Oc2ccc(Cl)cc2)c1/C=N/OCc1ccc(C(F)(F)F)cc1 | – | – | – | – | – | 20.6 | 27.6 | 50.9 | 16.4 | –
18 | COc1cccc(CO/N=C/c2c(C)nn(C)c2Oc2ccccc2)c1 | – | – | – | – | – | -41.2 | -19.6 | 1 | 8.4 | –

Row | Compound | IC50 (A549 [1]; [3]) [µg/mL] | IC50 (XF498; [4]) [µg/mL] | IC50 (SK-OV-3; [5]) [µg/mL] | IC50 (SK-MEL-2; [6]) [µg/mL] | IC50 (HCT-15; [7]) [µg/mL] | inhibition at 1 µM (HepG2) [%] | inhibition at 1 µM (MKN-45) [%] | inhibition at 1 µM (A549 [2]) [%] | inhibition at 1 µM (MCF7) [%] | further results
19 | Cc1nn(C)c(Sc2ccccc2)c1/C=N/OCc1ccc(C(=O)OC(C)(C)C)cc1 | 0.13 (≈ 0.297 µM) | 0.28 (≈ 0.64 µM) | 0.92 (≈ 2.1 µM) | 4.91 (≈ 11.2 µM) | 0.26 (≈ 0.594 µM) | – | – | – | – | –
20 | CCOC(=O)c1ccc(CO/N=C/c2c(C)nn(-c3ccccc3)c2Oc2ccc(Cl)cc2)cc1 | – | – | – | – | – | -31.8 | -17.8 | -9.9 | 12 | –
21 | Cc1nn(C)c(Oc2ccccc2)c1/C=N/OCCN1CCCC1 | – | – | – | – | – | -25 | -24.2 | -8.2 | 7.7 | –
22 | Cc1nn(C)c(-n2ccnc2)c1/C=N/OCc1ccc(C(=O)OC(C)(C)C)cc1 | 5.93 (≈ 15 µM) | 8.15 (≈ 20.6 µM) | 14.1 (≈ 35.6 µM) | 9.35 (≈ 23.6 µM) | 8.67 (≈ 21.9 µM) | – | – | – | – | –
23 | Cc1nn(C)c(-n2ccc3ccccc32)c1/C=N/OCc1ccc(C(=O)OC(C)(C)C)cc1 | 0.43 (≈ 0.967 µM) | 1.61 (≈ 3.62 µM) | 2.07 (≈ 4.66 µM) | 26.5 (≈ 59.6 µM) | 1.57 (≈ 3.53 µM) | – | – | – | – | –
24 | Cc1nn(C)c(Oc2ccccc2)c1/C=N/OCc1ccc([N+](=O)[O-])cc1 | – | – | – | – | – | -2.8 | 18.3 | 39.4 | 24 | –
25 | Cc1nn(C)c(Oc2ccccc2)c1/C=N/OCCN1CCN(Cc2ccc(C(=O)OC(C)(C)C)cc2)CC1 | – | – | – | – | – | 19.8 | 19.2 | 44.7 | 32 | –
26 | Cc1nn(C)c(Oc2ccccc2)c1/C=N/OCCN1CCN(Cc2ccccc2)CC1 | – | – | – | – | – | 6.7 | 10.5 | 28.4 | 23.4 | –
27 | Cc1nn(C)c(Oc2ccccc2)c1/C=N/OCc1ccc(C(F)(F)F)cc1 | – | – | – | – | – | 5.8 | 11 | 34.7 | 30.5 | –
28 | Cc1c(CO/N=C/c2c(-c3ccccc3)nn(-c3ccccc3)c2Oc2ccc(Cl)cc2)cccc1-c1ccccc1 | – | – | – | – | – | -14.8 | -15 | -10.1 | -17.5 | –
29 | Cc1nn(C)c(-n2cccc2)c1/C=N/OCc1ccc(C(=O)OC(C)(C)C)cc1 | 1.64 (≈ 4.16 µM) | 2.67 (≈ 6.77 µM) | 3.91 (≈ 9.91 µM) | 24.9 (≈ 63.1 µM) | 2.48 (≈ 6.29 µM) | – | – | – | – | –
30 | COc1ccc(CO/N=C/c2c(C)nn(C)c2Oc2ccc(Cl)cc2)cc1 | – | – | – | – | – | 13.9 | 28.1 | 43.9 | 37 | –
31 | CC(C)c1nn(-c2ccccc2)c(Oc2ccc(Cl)cc2)c1/C=N/OCc1ccc(C(F)(F)F)cc1 | – | – | – | – | – | -2.2 | -15.4 | -12.1 | -1.9 | –
32 | Cc1nn(C)c(N(C)C)c1/C=N/OCc1ccc(C(=O)OC(C)(C)C)cc1 | 2.76 (≈ 7.41 µM) | 3.87 (≈ 10.4 µM) | 9.06 (≈ 24.3 µM) | 23.9 (≈ 64.3 µM) | 6.22 (≈ 16.7 µM) | – | – | – | – | –
33 | Cc1nn(C)c(N2CCCC2)c1/C=N/OCc1ccc(C(=O)OC(C)(C)C)cc1 | 0.13 (≈ 0.326 µM) | 0.12 (≈ 0.301 µM) | 3.19 (≈ 8 µM) | 14.4 (≈ 36.2 µM) | 0.1 (≈ 0.251 µM) | – | – | – | – | –
34 | COc1cccc2c1C(=O)c1c(O)c3c(c(O)c1C2=O)C[C@@](O)(C(=O)CO)C[C@@H]3O[C@H]1C[C@H](N)[C@H](O)[C@H](C)O1 [DOXORUBICIN] | 0.05 (≈ 0.092 µM) | 0.09 (≈ 0.166 µM) | 0.09 (≈ 0.166 µM) | 0.07 (≈ 0.129 µM) | 0.28 (≈ 0.515 µM) | – | – | – | – | –
35 | Cc1nn(C)c(Oc2ccccc2)c1/C=N/OCc1ccc(C(=O)OC(C)(C)C)cc1 [FENPYROXYMATE] | 0.12 (≈ 0.285 µM) | 0.04 (≈ 0.0949 µM) | 0.21 (≈ 0.498 µM) | 13.3 (≈ 31.5 µM) | 0.02 (≈ 0.0474 µM) | – | – | – | – | –
36 | CISPLATIN | – | – | – | – | – | – | – | – | – | IC50 (A549 [1]; a549): 3.09 µg/mL; IC50 (XF498; xf498): 3.47 µg/mL; IC50 (SK-OV-3; sk-ov-3): 3.42 µg/mL; IC50 (SK-MEL-2; sk-mel-2): 3.28 µg/mL; IC50 (HCT-15; hct-15): 6.91 µg/mL

Source: ChEMBL document CHEMBL1140245, “Identification of antitumor activity of pyrazole oxime ethers” (Bioorg Med Chem Lett, 2005)
